Experimental data published in ChEMBL document CHEMBL3797104, “Triazole tethered C5-curcuminoid-coumarin based molecular hybrids as novel antitubulin agents: Design, synthesis, biological investigation and docking studies” (Eur J Med Chem, 2016).
Activity calls are given as the source filed them. The rule behind the calls is not given here.

What was measured:
PC-3 = test: (§1) Cytotoxicity against human PC3 cells assessed as growth inhibition at 50 uM after 48 hrs by SRB assay; type: functional
Procedure, shortened: (§2)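 Single-concentration screen at 50 µM. Cells grew 24 h at 37 °C, then had 48 h exposure in complete medium.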

[1] = Cytotoxicity against human COLO205 cells assessed as growth inhibition at 50 uM after 48 hrs by SRB assay; type: functional; settings: COLO 205, 48 h, read-out: GI; procedure, shortened: as §2
[2] = Cytotoxicity against human HCT116 cells assessed as growth inhibition at 50 uM after 48 hrs by SRB assay; type: functional; settings: HCT-116, 48 h, read-out: GI; procedure, shortened: as §2
[3] = Cytotoxicity against human THP1 cells assessed as growth inhibition at 50 uM after 48 hrs by SRB assay; type: functional; settings: THP-1, 48 h, read-out: GI; procedure, shortened: as §2
[4] = as §1; type: functional; settings: PC-3, 48 h, read-out: GI; procedure, shortened: as §2
[5] = Cytotoxicity against human COLO205 cells after 48 hrs by SRB assay; type: functional, cell-based; settings: COLO 205, 48 h
Procedure, shortened: (§3)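 SRB assay in 96-well plates. Cells were seeded and grown 24 h at 37 °C in a CO2 incubator, then given test material in complete medium for a further 48 h. Cells were fixed with cold 50% TCA for 1 h at 4 °C, stained 30 min with 0.4% SRB in 1% acetic acid, and washed with […]. IC50 was taken from multi-concentration testing, run only for hybrids giving >70% inhibition at 50 µM in at least one line.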

[6] = Cytotoxicity against human HCT116 cells after 48 hrs by SRB assay; type: functional, cell-based; settings: HCT-116, 48 h; procedure, shortened: as §3
[7] = Cytotoxicity against human THP1 cells after 48 hrs by SRB assay; type: functional, cell-based; settings: THP-1, 48 h; procedure, shortened: as §3

Row | Compound | growth inhibition (GI) (PC-3) | inhibition of growth at 50 µM [1] [%] | inhibition of growth at 50 µM [2] [%] | inhibition of growth at 50 µM [3] [%] | inhibition of growth at 50 µM [4] [%] | IC50 [5] [µM] | IC50 [6] [µM] | IC50 [7] [µM]
1 | COc1ccc(/C=C/C(=O)/C=C/c2ccc(OCc3cn(CCCCCOc4cc(=O)oc5ccccc45)nn3)c(OC)c2)cc1OC | inactive | 43 | 45 | 47 |  |  |  | 
2 | COc1cc(/C=C/C(=O)/C=C/c2cccc3ccccc23)ccc1OCc1cn(CCCCCOc2cc(=O)oc3ccccc23)nn1 | inactive | 40 | 42 | 44 |  |  |  | 
3 | COc1cc(/C=C/C(=O)/C=C/c2ccco2)ccc1OCc1cn(CCOc2cc(=O)oc3ccccc23)nn1 |  | 68 | 72 | 78 | 14 | 11.8 | 9.18 | 7.87
4 | COc1ccccc1/C=C/C(=O)/C=C/c1ccc(OCc2cn(CCOc3cc(=O)oc4ccccc34)nn2)c(OC)c1 |  | 67 | 70 | 75 | 11 | 11.5 | 9.49 | 7.33
5 | COc1cc(/C=C/C(=O)/C=C/c2cc(OC)c(OC)c(OC)c2)ccc1OCc1cn(CCCCOc2cc(=O)oc3ccccc23)nn1 |  | 60 | 63 | 65 | 5 |  |  | 
6 | COc1ccc(/C=C/C(=O)/C=C/c2ccc(OCc3cn(CCCOc4cc(=O)oc5ccccc45)nn3)c(OC)c2)cc1 | inactive | 53 | 54 | 56 |  |  |  | 
7 | COc1cc(/C=C/C(=O)/C=C/c2ccccc2)ccc1OCc1cn(CCOc2cc(=O)oc3ccccc23)nn1 |  | 54 | 56 | 61 | 10 |  |  | 
8 | COc1ccc(/C=C/C(=O)/C=C/c2ccc(OCc3cn(CCCOc4cc(=O)oc5ccccc45)nn3)c(OC)c2)cc1OC |  | 65 | 67 | 73 | 9 | 13 | 11 | 8.51
9 | COc1cccc(/C=C/C(=O)/C=C/c2ccc(OCc3cn(CCCOc4cc(=O)oc5ccccc45)nn3)c(OC)c2)c1 | inactive | 52 | 55 | 58 |  |  |  | 
10 | COc1ccc(/C=C/C(=O)/C=C/c2ccc(OCc3cn(CCCCOc4cc(=O)oc5ccccc45)nn3)c(OC)c2)cc1OC | inactive | 53 | 55 | 59 |  |  |  | 
11 | COc1cc(/C=C/C(=O)/C=C/c2cccs2)ccc1OCc1cn(CCCCOc2cc(=O)oc3ccccc23)nn1 | inactive | 40 | 41 | 44 |  |  |  | 
12 | COc1ccc(/C=C/C(=O)/C=C/c2ccc(OCc3cn(CCCCOc4cc(=O)oc5ccccc45)nn3)c(OC)c2)cc1 | inactive | 49 | 40 | 45 |  |  |  | 
13 | COc1cc(/C=C/C(=O)/C=C/c2cc(OC)c(OC)c(OC)c2)ccc1OCc1cn(CCCOc2cc(=O)oc3ccccc23)nn1 |  | 74 | 76 | 79 | 12 | 10.6 | 8.65 | 5.43
14 | COc1cc(/C=C/C(=O)/C=C/c2cccc3ccccc23)ccc1OCc1cn(CCCOc2cc(=O)oc3ccccc23)nn1 |  | 64 | 66 | 71 | 8 | 12.7 | 10.4 | 8.41
15 | COc1ccc(/C=C/C(=O)/C=C/c2ccc(OCc3cn(CCCCCOc4cc(=O)oc5ccccc45)nn3)c(OC)c2)cc1 | inactive | 30 | 35 | 39 |  |  |  | 
16 | COc1cc(/C=C/C(=O)/C=C/c2cccs2)ccc1OCc1cn(CCOc2cc(=O)oc3ccccc23)nn1 |  | 66 | 71 | 76 | 12 | 11.4 | 9.29 | 7.14
17 | COc1cccc(/C=C/C(=O)/C=C/c2ccc(OCc3cn(CCOc4cc(=O)oc5ccccc45)nn3)c(OC)c2)c1 |  | 69 | 70 | 77 | 13 | 11.9 | 9.76 | 7.13

Row | Compound | growth inhibition (GI) (PC-3) | inhibition of growth at 50 µM [1] [%] | inhibition of growth at 50 µM [2] [%] | inhibition of growth at 50 µM [3] [%] | inhibition of growth at 50 µM [4] [%] | IC50 [5] [µM] | IC50 [6] [µM] | IC50 [7] [µM]
18 | COc1cc(/C=C/C(=O)/C=C/c2ccco2)ccc1OCc1cn(CCCCCOc2cc(=O)oc3ccccc23)nn1 | inactive | 33 | 37 | 39 |  |  |  | 
19 | COc1cc(/C=C/C(=O)/C=C/c2cc(OC)c(OC)c(OC)c2)ccc1OCc1cn(CCCCCOc2cc(=O)oc3ccccc23)nn1 | inactive | 51 | 53 | 55 |  |  |  | 
20 | COc1cccc(/C=C/C(=O)/C=C/c2ccc(OCc3cn(CCCCCOc4cc(=O)oc5ccccc45)nn3)c(OC)c2)c1 | inactive | 34 | 36 | 37 |  |  |  | 
21 | COc1cc(/C=C/C(=O)/C=C/c2cccs2)ccc1OCc1cn(CCCCCOc2cc(=O)oc3ccccc23)nn1 | inactive | 30 | 31 | 34 |  |  |  | 
22 | COc1ccccc1/C=C/C(=O)/C=C/c1ccc(OCc2cn(CCCCOc3cc(=O)oc4ccccc34)nn2)c(OC)c1 | inactive | 47 | 43 | 40 |  |  |  | 
23 | COc1cc(/C=C/C(=O)/C=C/c2ccco2)ccc1OCc1cn(CCCCOc2cc(=O)oc3ccccc23)nn1 | inactive | 43 | 47 | 49 |  |  |  | 
24 | COc1cc(/C=C/C(=O)/C=C/c2cccs2)ccc1OCc1cn(CCCOc2cc(=O)oc3ccccc23)nn1 | inactive | 55 | 58 | 54 |  |  |  | 
25 | COc1cc(/C=C/C(=O)/C=C/c2ccccc2)ccc1OCc1cn(CCCCCOc2cc(=O)oc3ccccc23)nn1 | inactive | 22 | 24 | 26 |  |  |  | 
26 | COc1cc(/C=C/C(=O)/C=C/c2ccco2)ccc1OCc1cn(CCCOc2cc(=O)oc3ccccc23)nn1 | inactive | 59 | 51 | 57 |  |  |  | 
27 | COc1cc(/C=C/C(=O)/C=C/c2cccc3ccccc23)ccc1OCc1cn(CCCCOc2cc(=O)oc3ccccc23)nn1 | inactive | 50 | 56 | 54 |  |  |  | 
28 | COc1cc(/C=C/C(=O)/C=C/c2ccccc2)ccc1OCc1cn(CCCOc2cc(=O)oc3ccccc23)nn1 | inactive | 43 | 45 | 48 |  |  |  | 
29 | COc1cc(/C=C/C(=O)/C=C/c2ccccc2)ccc1OCc1cn(CCCCOc2cc(=O)oc3ccccc23)nn1 | inactive | 31 | 34 | 36 |  |  |  | 
30 | COc1ccccc1/C=C/C(=O)/C=C/c1ccc(OCc2cn(CCCCCOc3cc(=O)oc4ccccc34)nn2)c(OC)c1 | inactive | 30 | 33 | 37 |  |  |  | 
31 | COc1ccc(/C=C/C(=O)/C=C/c2ccc(OCc3cn(CCOc4cc(=O)oc5ccccc45)nn3)c(OC)c2)cc1 |  | 68 | 71 | 78 | 15 | 11.3 | 9.29 | 7.41
32 | COc1ccccc1/C=C/C(=O)/C=C/c1ccc(OCc2cn(CCCOc3cc(=O)oc4ccccc34)nn2)c(OC)c1 | inactive | 57 | 53 | 50 |  |  |  | 
33 | COc1cccc(/C=C/C(=O)/C=C/c2ccc(OCc3cn(CCCCOc4cc(=O)oc5ccccc45)nn3)c(OC)c2)c1 | inactive | 46 | 44 | 47 |  |  |  | 
